In ChEMBL document CHEMBL1139980, “Identification of 1-isopropylsulfonyl-2-amine benzimidazoles as a new class of inhibitors of hepatitis B virus” (Eur J Med Chem, 2007):
The source made the active and inactive calls. No cut-off for these calls is given here.

Columns and labels:
[1] = Selectivity index, ratio of CC50 for HepG2.2.15 cells to IC50 for HBV; type: functional
In short: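 The index was calculated as CC50 divided by IC50. CC50 came from an 8-day MTT assay in HepG2.2.15 cells, and IC50 from fluorescent-PCR quantification of HBV DNA after treatment of confluent HepG2.2.15 cultures.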

Hepatitis B virus = experiment: Inhibition of cytoplasmic HBV DNA synthesis in HepG2.2.15 cells after 8 days; type: functional, organism-based; conditions: for IC50: HepG2.2.15, 192 h
In short: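 Confluent HepG2.2.15 cultures were treated with various doses. A 50 µL supernatant sample was added to extraction buffer, boiled for 10 min and centrifuged for 5 min, and aliquots were run in fluorescent PCR with HBV-specific primers and probe. IC50 was taken as the concentration giving 50% inhibition of cytoplasmic HBV DNA synthesis.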

Row | SMILES | Ratio CC50/IC50 [1] | IC50 (Hepatitis B virus) [nM] | Activity (Hepatitis B virus)
1 | CC(C)S(=O)(=O)n1c(N)nc2ccc(NC(=O)c3c(F)cccc3F)cc21 | 274 | 700 | –
2 | CC(C)S(=O)(=O)n1c(N)nc2cc(NC(=O)c3ccccc3)ccc21 | >250 | 2000 | –
3 | COc1cccc(CN(Cc2cccc(OC)c2)c2ccc3nc(N)n(S(=O)(=O)C(C)C)c3c2)c1 | 123 | 700 | –
4 | Cc1ccc(S(=O)(=O)Nc2ccc3nc(N)n(S(=O)(=O)C(C)C)c3c2)cc1 | 17 | 4800 | –
5 | CC(C)S(=O)(=O)n1c(N)nc2ccc(NC(=O)c3ccc(F)cc3)cc21 | 56 | 1200 | –
6 | CC(C)S(=O)(=O)n1c(N)nc2cc(NC(=O)c3ccc(F)cc3)ccc21 | 9 | 3700 | –
7 | Cc1ccc(S(=O)(=O)Nc2ccc3c(c2)nc(N)n3S(=O)(=O)C(C)C)cc1 | 9 | 16000 | –
8 | Nc1ccn([C@@H]2CS[C@H](CO)O2)c(=O)n1 [LAMIVUDINE] | >2632 | – | –
9 | CC(C)S(=O)(=O)n1c(N)nc2ccc(NCc3ccccc3)cc21 | – | – | inactive
10 | Nc1ncnc2c1ncn2CCOCP(=O)(O)O [ADEFOVIR] | 34 | 1700 | –
11 | CC(C)S(=O)(=O)n1c(N)nc2ccc(NS(=O)(=O)c3ccccc3)cc21 | 41 | 1500 | –
12 | Cc1ccc(C(=O)Nc2ccc3nc(N)n(S(=O)(=O)C(C)C)c3c2)cc1 | >119 | 4200 | –
13 | CC(C)S(=O)(=O)n1c(N)nc2ccc(NC(=O)c3ccccc3Cl)cc21 | 107 | 820 | –
14 | CC(C)S(=O)(=O)n1c(N)nc2ccc(NC(=O)c3ccccc3)cc21 | >15 | 33700 | –
15 | CC(C)S(=O)(=O)n1c(N)nc2ccc(NS(=O)(=O)c3cccc([N+](=O)[O-])c3)cc21 | 5 | 10500 | –
16 | CC(C)S(=O)(=O)n1c(N)nc2ccc(NC(=O)c3ccccc3F)cc21 | 51 | 940 | –
